Compound activity (PubChem BioAssay)
GPR7 antagonist: antagonists of human GPR7 (neuropeptides B/W receptor 1) | inhibition, % at 4.4 µM | P48145 | GPR7-expressing cells, fluorescence antagonist assay | 290,000 tested, 1.1% active; in the data active = inhibition above about 16%, passing the limit was not always enough;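 note: cells stimulated with the agonist NPW; 0% = agonist with vehicle and 100% = vehicle without agonist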
Target sequence (P48145 whole entry, looked up): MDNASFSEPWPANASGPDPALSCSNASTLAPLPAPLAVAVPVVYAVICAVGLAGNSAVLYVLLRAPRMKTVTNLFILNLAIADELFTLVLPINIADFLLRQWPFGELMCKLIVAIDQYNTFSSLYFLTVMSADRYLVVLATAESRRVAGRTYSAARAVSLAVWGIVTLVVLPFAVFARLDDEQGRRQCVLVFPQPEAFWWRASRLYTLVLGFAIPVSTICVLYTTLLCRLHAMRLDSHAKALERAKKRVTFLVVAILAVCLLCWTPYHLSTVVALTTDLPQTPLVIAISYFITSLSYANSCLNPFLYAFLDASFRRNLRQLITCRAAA
OX1R antag-1: blocks the human orexin 1 receptor; O43613; CHO/OX1R cells, Fluo-8 calcium fluorescence, orexin A; inhibition, % at 5 µM; 330,000 tested, 0.43% active; AID 434989;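 active = inhibition above its plate's threshold, mean inhibition of all tested compounds on the plate plus 3 SD, cut at about 37% in these data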;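 note: 0% = orexin A challenge wells and 100% = SB-334867-A antagonist wells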
OX1R antag-2: blocks the human orexin 1 receptor. O43613. OX1R-expressing cells, FRET antagonist read-out. inhibition, % at 6.6 µM. 330,000 tested, 1.8% active; in the data active = inhibition mostly above about 38%, no sharp cut-off; inactive = mostly below about 40%;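 note: 0% = agonist challenge alone and 100% = reference antagonist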
CHO parental Ca: counter-screen: ATP calcium response change in parental CHO cells | parental CHO-K1, ATP-induced calcium, Fluo-8 fluorescence | inhibition, % at 5.6 µM | 330,000 tested, 0.63% active | AID 463079;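 active = inhibition above that plate's mean sample inhibition plus 3 SD, cut at about 26% in these data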;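 note: 0% = ATP-challenged DMSO wells and 100% = DMSO wells without ATP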
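material = parental CHO cells | also added = ATP as calcium-mobilizing challenge | dosing = single point at 5.6 µM | detection = intracellular calcium via Fluo-8 no-wash fluorescent dye | read-out = % inhibition | benchmarks = low control ATP plus DMSO, high control DMSO only | repeats = one well per compound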
GalR3 antagonist: antagonists of human GalR3; HEK293 GalR3-CNG cAMP membrane potential fluorescence; galR3 body fused to GalR1 C-terminus; inhibition, % at 3 µM; 360,000 tested, 0.44% active;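 active = inhibition above the screen-wide average plus 3 SD, cut at about 13% in these data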;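 note: forskolin and galanin both at EC90 stimulate the cells; cAMP rise reported by CNG channel membrane potential dye signal; 0% = forskolin plus galanin with DMSO and 100% = forskolin alone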
Target sequence (O60755 1-299 limits assumed): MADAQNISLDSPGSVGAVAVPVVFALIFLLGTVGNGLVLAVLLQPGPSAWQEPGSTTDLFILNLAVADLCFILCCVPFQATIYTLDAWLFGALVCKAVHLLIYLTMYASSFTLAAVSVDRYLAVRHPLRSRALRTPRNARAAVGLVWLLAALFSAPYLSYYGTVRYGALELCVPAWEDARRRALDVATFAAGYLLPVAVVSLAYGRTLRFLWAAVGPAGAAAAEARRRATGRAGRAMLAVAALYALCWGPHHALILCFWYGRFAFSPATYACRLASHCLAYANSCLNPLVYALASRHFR
GPR7 antag conf: confirmation of human GPR7 antagonists; shares compounds with GPR7 antagonist; GPR7-expressing cells, calcium fluorescence antagonist mode; inhibition, % at 4.4 µM; 2,400 tested, 52% active; AID 1952; in the data active = inhibition above about 24%;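 note: stimulated with the GPR7 agonist NPW; 0% = agonist plus vehicle and 100% = vehicle alone without agonist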
MCHR1 antagonist: antagonizes human MCHR1, a GPR7 antagonist counter-screen; MCHR1-expressing cells, fluorescence antagonist assay; 2,400 tested, 62% active; shares compounds with GPR7 antagonist; inhibition, % at 4.4 µM; AID 2148; in the data active = inhibition above about 22%;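 note: 0% = vehicle with agonist and 100% = vehicle without agonist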
Starred values were filed as active, the others as inactive; . = not tested or not shown. An excerpt weighted towards active compounds, which were near 3.1% of everything screened.

SMILES	GPR7 antagonist	OX1R antag-1	OX1R antag-2	CHO parental Ca	GalR3 antagonist	GPR7 antag conf	MCHR1 antagonist
OC(CNCc1ccc(F)cc1)(c1ccc(F)cc1)c1ccc(F)cc1	34*	-13	23	-13	-7	29*	30*
O=C(NCC1CCCO1)C1CCCN(S(=O)(=O)c2cccc(C(F)(F)F)c2)C1 (stereo unspecified)	24*	-19	7	-6	-9	-6	0
CCn1c(CNc2ccc(Cl)cc2)nnc1SCc1ccc(Cl)cc1	34*	15	14	-11	-5	41*	45*
COc1ccc(OCC(=O)Nc2ccc3c(c2)C(=O)NC3=O)cc1	29*	16	37	4	3	26*	17
Clc1ccccc1Cc1noc(CN2CCN(c3cnccn3)CC2)n1	-3	-18	21	-5	5	.	.
Cc1ccc([N+](=O)[O-])cc1S(=O)(=O)N1CCC(C)CC1	0	2	25	-5	-3	.	.
Cc1cccc(-c2cc3nc(C)cc(N4CC(C)CC(C)C4)n3n2)c1 (stereo unspecified)	-7	-28	-12	-32	1	.	.
COc1ccccc1CNC(=O)CSc1ccc(-c2ccccn2)nn1	-6	-18	11	-17	-1	.	.
COC(=O)c1ccc(NC(=O)c2nc(S(=O)(=O)Cc3cccc(C)c3)ncc2Cl)cc1	32*	45	21	28	-4	72*	86*
CC(C)n1nnnc1C1c2ccccc2C(=O)N1CCc1c[nH]c2ccccc12 (stereo unspecified)	.	.	.	.	-7	.	.
O=C(CSc1nnc(Cc2cccs2)n1Cc1ccco1)Nc1ccc(Cl)cc1Cl	28*	-35	31	-8	-7	31*	34*
COc1ccc2[nH]c3c(c2c1)CCN1C(=O)N([C@@H](C)C(=O)NCc2ccccc2)C(=O)[C@]31C	8	-10	16	-26	-4	.	.
CCn1c(O)c(N=NC(=O)CNC(=O)c2cccnc2)c2ccccc21	.	.	.	.	-4	.	.
CC(=O)Oc1c(C)cc(Cl)cc1C(=O)Nc1ccc([N+](=O)[O-])cc1Cl	25*	-4	71*	15	6	59*	62*
CC(=O)Nc1ccc2nc(-c3ccc(Br)o3)[nH]c2c1	-6	-4	18	-4	-3	.	.
C=CCc1cc(Cl)ccc1OCCOCCN(C)C	40*	-1	6	2	-7	8	12
CCN1CCN(c2nc3c(c(=O)[nH]c(=O)n3C)n2Cc2ccccc2)CC1	-8	.	.	.	-4	.	.
CCCCCCSc1ccc(-c2nc3ccc(C)cn3c2NCCCC)cc1OC	.	.	.	.	-7	.	.
Cc1ccc(C)c(N/C(N)=N/c2nc(C)cc(C)n2)c1	61*	70*	9	26	-9	66*	71*
CC1(c2ccc(OC(F)F)cc2)NC(=O)N(CC(=O)Nc2ccc(S(N)(=O)=O)cc2)C1=O (stereo unspecified)	-9	-5	5	-6	-8	.	.
Cc1coc2cc3oc(=O)c(CCC(=O)NCCCN4CCCC4=O)c(C)c3cc12	-5	-19	14	-14	-1	.	.
COc1ccc(CC2(CO)CCN(Cc3nc(C(C)C)cs3)CC2)cc1	25*	-28	18	-30	-2	8	40*
CCN1C(=O)[C@H]2[C@@H](c3ccc(-c4ccc(F)cc4)cc3)N[C@@](CC(C)C)(C(=O)OC)[C@H]2C1=O	.	-24	18	-16	1	.	.
CSc1cccc(NC(=O)CN(C2CCCCC2)S(C)(=O)=O)c1	28*	-6	30	-7	1	9	15
Cc1ccc(Cn2c(=N)n(CC(O)COc3ccccc3)c3ccccc32)cc1 (stereo unspecified)	29*	52*	-7	41*	-12	43*	71*
SMILES	GPR7 antagonist	OX1R antag-1	OX1R antag-2	CHO parental Ca	GalR3 antagonist	GPR7 antag conf	MCHR1 antagonist
O=C(CN(c1cccc(C(F)(F)F)c1)S(=O)(=O)c1ccc(Cl)c([N+](=O)[O-])c1)NCc1ccccc1Cl	14	8	23	11	-12	.	.
Cc1ccc(S(=O)(=O)N2CCCCC2CCNC(=O)C(=O)NCCc2ccco2)cc1 (stereo unspecified)	.	9	48	-23	2	.	.
O/N=C/Cc1[nH]c2ccccc2c1-c1ccccc1	16	-6	-9	-3	-12	.	.
CCOC(=O)Cn1c2ccccc2c2nc3ccccc3nc21	-6	-12	15	-8	-2	.	.
Brc1cccc(OCCn2ccnc2)c1	24*	-12	24	-8	3	9	2
CN(CC(=O)O)S(=O)(=O)c1ccc2c(c1)NC(=O)CC(=O)N2	2	-5	20	17	3	.	.
O=c1ccc2cc(S(=O)(=O)Nc3ccc(Br)cc3)ccc2o1	24*	.	.	.	-9	14	22*
COc1ccccc1N1CCN(C(c2ccc(F)cc2)c2nnnn2C(C)C)CC1 (stereo unspecified)	43*	.	.	.	-5	22	12
CSCC[C@H](NC(=O)C1CCC(CNC(=O)[C@@H]2CCCN2C(=O)OC(C)(C)C)CC1)C(=O)O (stereo partly specified)	-3	.	.	.	-12	.	.
CCN(Cc1ccccc1)Cc1nnnn1Cc1ccccc1	26*	-22	16	-13	-6	18	16
COc1ccc(NC(=O)CSc2ccc(-c3sc(C)nc3C)nn2)cc1	1	-12	19	0	-3	.	.
CCNCc1cc(Cl)c(OCc2ccccc2)c(OCC)c1	12	-4	7	-13	-14	.	.
O=C(NCCc1ccccc1)C1CCN(Cc2cccc3ccccc23)CC1	28*	3	2	-14	-11	4	10
CCNc1c(NC(=O)c2ccc3c(c2)OCO3)c(=O)oc2ccccc12	1	-23	5	-8	-6	.	.
CCOc1ccc(NS(=O)(=O)c2ccc(NC(=S)NC(=O)C(C)C)cc2)cc1	14	20	5	6	-3	.	.
Cc1cc2c(c(=O)o1)[C@@]1(C(=O)N(C)c3cc(Br)ccc31)C1=C(CCCC1=O)O2	.	.	.	.	-2	.	.
C[C@H](NS(=O)(=O)c1ccc2c(c1)OCCCO2)C(=O)N1CCN(c2ccc(F)cc2)CC1	.	2	14	-19	-4	.	.
C[C@@H]1CC[C@]2(C(=O)O[C@@H]3O[C@H](CO)[C@@H](O)[C@H](O)[C@H]3O)CC[C@]3(C)C(=CCC4[C@@]5(C)CC[C@H](O[C@@H]6OC[C@H](O)[C@H](O[C@@H]7O[C@H](CO)[C@@H](O)[C@H](O)[C@H]7O)[C@H]6O)C(C)(C)C5CC[C@]43C)C2[C@]1(C)O (stereo partly specified)	.	-8	11	-5	0	.	.
